Assay outcomes from PubChem.
A selection follows.
Apaf1 activ: activates human Apaf-1 apoptosome; AID 489031; 330,000 tested, 0.31% active; O14727; Apaf-1 apoptosome caspase-3 activation, DEVD-Rh110 fluorescence; stronger effect = lower value; activity change, negative = activation, % at 20 µM;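 active = activity change at or below -40% at 20 µM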
Target sequence (O14727 whole entry, looked up): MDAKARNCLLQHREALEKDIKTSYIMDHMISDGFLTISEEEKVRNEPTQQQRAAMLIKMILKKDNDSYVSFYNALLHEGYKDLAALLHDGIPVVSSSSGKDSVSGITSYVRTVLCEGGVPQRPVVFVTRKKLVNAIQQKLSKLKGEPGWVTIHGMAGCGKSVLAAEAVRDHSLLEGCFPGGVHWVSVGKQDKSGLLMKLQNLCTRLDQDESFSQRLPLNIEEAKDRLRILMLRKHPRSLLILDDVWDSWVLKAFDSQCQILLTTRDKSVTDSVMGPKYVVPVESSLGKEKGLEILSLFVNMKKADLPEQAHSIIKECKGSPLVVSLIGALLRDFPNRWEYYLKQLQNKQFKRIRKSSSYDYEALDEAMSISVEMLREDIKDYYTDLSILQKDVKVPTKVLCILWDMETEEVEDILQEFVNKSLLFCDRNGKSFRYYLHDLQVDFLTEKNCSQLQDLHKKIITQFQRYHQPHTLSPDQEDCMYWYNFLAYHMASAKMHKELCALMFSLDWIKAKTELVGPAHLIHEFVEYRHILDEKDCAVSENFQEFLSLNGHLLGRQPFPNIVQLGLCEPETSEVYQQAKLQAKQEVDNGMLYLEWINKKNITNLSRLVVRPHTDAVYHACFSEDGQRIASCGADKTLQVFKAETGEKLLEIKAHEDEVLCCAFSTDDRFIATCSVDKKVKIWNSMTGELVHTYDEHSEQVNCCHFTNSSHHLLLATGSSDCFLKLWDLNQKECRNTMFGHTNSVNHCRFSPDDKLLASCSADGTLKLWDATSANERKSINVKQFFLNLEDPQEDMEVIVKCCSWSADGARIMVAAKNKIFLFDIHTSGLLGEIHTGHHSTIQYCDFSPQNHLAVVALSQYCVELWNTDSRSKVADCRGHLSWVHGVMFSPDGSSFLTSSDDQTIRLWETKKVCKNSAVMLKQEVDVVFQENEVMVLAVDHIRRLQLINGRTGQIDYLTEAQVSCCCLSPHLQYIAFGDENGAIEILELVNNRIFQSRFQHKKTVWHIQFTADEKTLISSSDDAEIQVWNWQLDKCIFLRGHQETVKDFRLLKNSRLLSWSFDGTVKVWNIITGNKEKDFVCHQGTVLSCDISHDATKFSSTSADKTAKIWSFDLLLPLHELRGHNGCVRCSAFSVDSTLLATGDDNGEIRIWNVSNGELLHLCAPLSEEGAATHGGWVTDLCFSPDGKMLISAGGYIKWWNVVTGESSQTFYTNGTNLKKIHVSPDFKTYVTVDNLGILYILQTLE
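system = biochemical Apaf-1 apoptosome reconstitution | buffer or medium = 20 mM HEPES pH 7.5 with CHAPS, BSA | also added = dATP and cytochrome c as apoptosome triggers, (Z-DEVD)2-Rh110 substrate | incubation = 30 min compound preincubation and 50 min reaction, both room temperature | measured by = fluorescence, 540 nm emission, 480 nm excitation | read-out basis = Caspase-3 cleavage activity downstream of Apaf-1 activation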
Rh110 interf act: counter-screen for Apaf-1 activators: fluorescence interference | shares compounds with Apaf1 activ | Rh110 fluorescence interference, quenched caspase reaction, Ex480/Em540 | fluorescence interference (activity change), % at 20 µM, hits read low | 980 tested, under 10 active | AID 504616;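 active = mean activity change at or below -40% when tested at 20 µM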
Apaf-1 act conf: Apaf-1 (human) activation, single-dose confirmed; shares compounds with Apaf1 activ; reconstituted apoptosome caspase-3 activity, DEVD-Rh110 fluorescence; stronger effect = lower value; 980 tested, 5% active; activity change, negative = activation, % at 20 µM;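 active = mean activity change at or below -40%, meaning activation of 40% or more, at 20 µM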
* hit, by the source's call; / = no result shown.

SMILES	Apaf1 activ	Rh110 interf act	Apaf-1 act conf
CN(Cc1ccc(F)cc1)C(=O)CNC(=O)c1cccs1	56	/	/
COc1ccccc1-c1sc2cc3c(cc2c1-c1ccc(OCCN2CCCCC2)cc1)OCO3	59	/	/
COc1ccc(S(=O)(=O)N2CCCCCC2)cc1C(=O)NCCc1ccccc1	47	/	/
NC(=O)N(CCC(=O)O)c1ccccc1	-47*	-12	-17
CC(=O)C1=C(C)OC2(O)c3ccccc3C(=O)C12O (stereo not given)	93	/	/
CCOC(=O)Nc1ccc2c(c1)N(C(=O)OCCN(C)C)c1ccccc1CC2	-1	/	/
COc1ccc(OC)c(C2=NOC(C(=O)Nc3ccc4c(c3)OCCO4)C2)c1 (stereo not given)	42	/	/
CCN1CCN(c2cc(N3CCN(C(=O)c4ccco4)CC3)c3c4c(onc24)-c2ccccc2C3=O)CC1	42	/	/
O=C(/C=C/Nc1ccc(F)c(F)c1)c1ccc(Br)cc1	-103*	4	15
CC(C)Oc1ccc(C(=O)NC2(C(F)(F)F)NC(=O)N(CCCc3ccccc3)C2=O)cc1 (stereo not given)	-45*	6	17
CN(C)CC/C=C1\c2ccccc2Sc2ccc(Cl)cc21	49	/	/
COc1ccc(NC(=O)CCCCCN2C(=O)c3cccc([N+](=O)[O-])c3C2=O)c(OC)c1	41	/	/
CCCCC(CC)COC(=O)C(C#N)=C(c1ccccc1)c1ccccc1 (stereo not given)	-232*	1	3
CN(C)c1cccc2c1c(NC(=O)Nc1ccccc1)nn2C	82	/	/
COC(=O)c1cc(C)nc2c1C(=O)C(=O)C=C2N1CCOCC1	99	/	/
CCOC(=O)c1c(C)c2c(=O)[nH]cnc2n1-c1ccccc1	58	/	/
O=C(CNC(=O)c1ccc(Br)cc1)c1ccc(Br)cc1	-463*	-6	13
CN(C)S(=O)(=O)c1ccc(NC(=O)CN2CCCC2c2ccc3c(c2)OCCCO3)cc1 (stereo not given)	46	/	/
CC(C)c1ccc(NC(=O)C2CC(=O)N(C3CCCC3)C2)cc1 (stereo not given)	-96*	4	4
c1ccc(C[C@H]2CN=C(Nc3ccccc3)N2CCCC2CCCCC2)cc1	47	/	/
O=C1c2ccccc2-c2nnc(-c3ccc(F)cc3)cc21	78	/	/
Cc1ccc(C(=O)NCCN2C3=NC[C@H](C)N3C[C@H]2Cc2ccc(O)cc2)cc1Br	-440*	0	8
CCCCN=Cc1c(C)[nH]n(-c2ccccc2)c1=S	-80*	1	12
O=C(Cc1ccccc1Cl)NC1(O)C(=O)c2ccccc2C1=O	89	/	/
O=C(NCc1nc2ccccc2[nH]1)C1=C[C@H](c2ccccc2)C[C@H](OCc2ccc(CO)cc2)O1	-127*	5	27
SMILES	Apaf1 activ	Rh110 interf act	Apaf-1 act conf
COc1cc(/C=C/c2cc[n+](C)cc2)ccc1OCC(=O)Nc1ccc(Cl)c(Cl)c1	73	/	/
CCN1CCN(Cc2ccc(NC(=O)c3cc(NC(=O)c4cncc(-c5ccc(C#N)cc5)c4)cc(OC)c3)cc2C(F)(F)F)CC1	54	/	/
Cc1c(CCOC(=O)CC23CC4CC(CC(C4)C2)C3)sc[n+]1CC(=O)c1ccc(Br)cc1	49	/	/
O=C(Nc1ccccc1N1CCCC1)C1CCN(S(=O)(=O)c2cccc(C(F)(F)F)c2)CC1	42	/	/
CCC[C@@H](CN1CCC[C@H]1CN1C(N)=NC[C@H]1CC(C)C)N1C[C@@H]([C@H](C)CC)N(CCCC2CCCC2)C1=N	53	/	/
CC(=O)c1ccc2c(c1)c(C#N)c1ccccc1[n+]2[O-]	74	/	/
CC(=O)Nc1ccc(CN2CCc3c([nH]c4ccccc34)C2C(C)(C)C)cc1 (stereo not given)	-55*	9	15
COc1ccc(C[C@H]2CN3C(=NC[C@@H]3Cc3ccccc3)N2CCNC(=O)c2ccc(C)c(Br)c2)cc1	65	/	/
CS(=O)(=O)N(Cc1ccc(C(=O)NN=C2CCCCCC2)cc1)c1ccccc1	-482*	2	14
O=C(CSc1ccc2c(c1)OCCO2)Nc1ccc2c(c1)OCO2	-578*	10	11
COc1ccc(NC(=O)CCn2c(=S)[nH]c3ccccc3c2=O)cc1	86	/	/
O=C1N=C(N2CCN(Cc3ccccc3)CC2)S/C1=C/c1cccs1	-408*	11	20
COC(=O)c1nn(-c2ccc(OC)cc2)c(=O)cc1Sc1ccc(C)cc1	-333*	-4	12
N#Cc1cn(Cc2ccncc2)c(=O)[nH]c1=O	-182*	3	14
O=S(=O)(Nc1cc(Sc2ncn[nH]2)c(O)c2ccccc12)c1ccccc1	94	/	/
COc1cc(/C=C2/C(=O)N(c3ccc(C(=O)O)cc3)N=C2C)cc(OC)c1O	78	/	/
CCN(CC)CCCNC1=C(Cl)C(=O)c2ccccc2C1=O	50	/	/
CCOC(=O)CNCCC(=O)c1ccc(Br)cc1	58	/	/
O=C1C(NS(=O)(=O)c2cccs2)=C(N2CCN(Cc3ccccc3)CC2)C(=O)c2ccccc21	51	/	/
COCCN(C(=O)CSc1nc(N)cc(=O)[nH]1)c1c(N)n(Cc2ccccc2)c(=O)[nH]c1=O	45	/	/
CC(C)n1cnc2c(N(C)c3ccccc3)nc(N(CCN(C)C)Cc3ccccc3)nc21	44	/	/
O=C1C(Cl)=C(NCc2cccnc2)C(=O)c2ccccc21	85	/	/
COc1ccc(C(CC(=O)c2ccc(O)cc2)S(=O)(=O)c2ccc(C)cc2)cc1 (stereo not given)	-64*	-4	6
c1coc(-c2nc(-c3ccco3)c(-c3ccco3)nc2-c2ccco2)c1	63	/	/
O=C1C(NS(=O)(=O)c2ccc(Cl)cc2)=C(N2CCCCC2)C(=O)c2ccccc21	72	/	/
SMILES	Apaf1 activ	Rh110 interf act	Apaf-1 act conf
O=C1CCN2C=Nc3cccc4ccc1c2c34	43	/	/
Nc1c(C(=O)NCc2ccco2)c2nc3ccccc3nc2n1CCc1ccccc1F	61	/	/
C=C(C)C(=O)Nc1cccc(C2=NOC3(C2)C[C@@H](C(N)=O)N(C(=O)CC(c2ccccc2)c2ccccc2)C3)c1 (stereo not given in full)	-107*	14	-36
Cc1cnc(C(=O)NC2CC(C)(C)Cc3c2cnn3-c2ccccc2)cn1 (stereo not given)	-85*	1	7
O/N=C/c1ccc2ccccc2n1	-50*	-2	1
COCCCOc1cc(NCc2ccccc2)c2ncn(C(C)C)c2c1	41	/	/
c1ccc(-c2nc(C3CCCCC3)no2)cc1	-154*	3	0
CCN1/C(=C/C=C/c2oc3ccc4ccccc4c3[n+]2CC)Oc2ccc3ccccc3c21	76	/	/
Cn1c(C(=O)N2CCN(c3nc4ccccc4s3)CC2)cc2sccc21	41	/	/
CC1=CC(C)(C)NC(=S)N1C(C)c1ccccc1 (stereo not given)	-56*	-1	16
Cc1ccc(S(=O)(=O)Nc2ccccc2F)cc1C(=O)NCc1ccco1	-54*	11	11
CC(C)C(C(=O)O)N1C(=O)/C(=C/C=C/c2ccco2)SC1=S (stereo not given)	46	/	/
OCCC1CN(Cc2ccc3ncccc3c2)CCN1Cc1ccccc1 (stereo not given)	-247*	-1	8
